In ChEMBL document CHEMBL1140903, “Reactions of functionalized sulfonamides: application to lowering the lipophilicity of cytosolic phospholipase A2alpha inhibitors” (J Med Chem, 2009):
The source made the active and inactive calls. The rule behind the calls is not given here.

Columns and labels:
[1] = test system: MC9; assay: Inhibition of IgE-specific antigen-induced PGF2alpha release in mouse MC9 cells at 0.11 uM
[2] = test system: MC9; assay: Inhibition of IgE-specific antigen-induced LBT4 release in mouse MC9 cells at 0.11 uM
[3] = test system: Rattus norvegicus; assay: Antiinflammatory activity against carrageenan-induced paw edema in Sprague-Dawley rat at 15 mg/kg, iv; format: functional
Method in brief: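 Rat carrageenan paw edema after iv dosing in 50/50 PEG/DMSO, with paw swelling assessed 3 h after dosing. Groups of 10 animals; naproxen was used to define maximal % inhibition.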

[4] = test system: Rattus norvegicus; assay: Plasma concentration in carrageenan-induced paw edema Sprague-Dawley rat model at 15 mg/kg, iv; format: ADME, organism-based; parameters: dose 15 mg/kg, route intravenous; conditions: in vivo
Method in brief: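 Plasma concentration is measured in end-bleed samples taken 3 h after iv dosing in 50/50 PEG/DMSO in the carrageenan paw edema model. Values are means from five animals.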

[5] = test system: MC9; assay: Inhibition of arachidonic acid-induced PGF2-alpha release in mouse MC9 cells at 1.0 uM
[6] = test system: Blood; assay: Inhibition of A23187-induced TBX2 release in Sprague-Dawley rat whole blood; format: functional, tissue-based
Method in brief: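 Rat whole blood is stimulated with calcium ionophore A23187, and thromboxane B2 is the read-out (cPLA2α- and COX-1-dependent). IC50 is taken from at least two runs, each run the mean of triplicate assays.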

[7] = test system: MC9; assay: Inhibition of IgE-specific antigen-induced PGF2-alpha release in mouse MC9 cells at 0.037 uM
[8] = biological target: T1, Cytosolic phospholipase A2 (Homo sapiens, UniProt P47712); assay: Inhibition of human cytosolic PLA2alpha by GLU micelle assay
T1 sequence (P47712 whole entry): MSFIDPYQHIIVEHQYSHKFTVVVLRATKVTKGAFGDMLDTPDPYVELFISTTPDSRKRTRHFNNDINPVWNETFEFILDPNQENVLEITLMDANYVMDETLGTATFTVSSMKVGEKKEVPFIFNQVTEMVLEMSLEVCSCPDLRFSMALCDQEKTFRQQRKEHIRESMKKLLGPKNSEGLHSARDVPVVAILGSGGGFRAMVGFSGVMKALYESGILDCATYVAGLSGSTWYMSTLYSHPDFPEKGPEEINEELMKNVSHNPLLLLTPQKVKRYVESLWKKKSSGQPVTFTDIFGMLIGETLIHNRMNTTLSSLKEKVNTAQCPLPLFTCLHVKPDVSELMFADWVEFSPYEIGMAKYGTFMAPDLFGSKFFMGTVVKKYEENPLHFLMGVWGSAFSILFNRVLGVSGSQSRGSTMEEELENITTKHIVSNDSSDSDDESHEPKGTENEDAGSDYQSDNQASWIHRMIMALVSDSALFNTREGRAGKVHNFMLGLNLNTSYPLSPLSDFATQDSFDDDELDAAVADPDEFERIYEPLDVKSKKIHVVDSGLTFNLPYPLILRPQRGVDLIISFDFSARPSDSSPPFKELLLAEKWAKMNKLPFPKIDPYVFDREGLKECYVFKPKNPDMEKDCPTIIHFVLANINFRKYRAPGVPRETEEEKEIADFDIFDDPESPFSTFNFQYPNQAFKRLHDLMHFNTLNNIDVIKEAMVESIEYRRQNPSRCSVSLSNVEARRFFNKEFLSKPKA
Method in brief: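 Purified human cPLA2α with the substrate 7-hydroxycoumarinyl-γ-linolenate (GLU), presented in micelles containing a high concentration of detergent and lipid. IC50 is taken from at least two runs, each run the mean of duplicate assays.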

[9] = test system: MC9; assay: Inhibition of IgE-specific antigen-induced LBT4 release in mouse MC9 cells at 0.037 uM
[10] = test system: MC9; assay: Inhibition of arachidonic acid-induced PGF2-alpha release in rat MC9 cells at 0.0005 uM; format: functional; conditions: Mus musculus
[11] = test system: MC9; assay: Inhibition of IgE-specific antigen-induced PGF2-alpha release in rat MC9 cells at 0.0005 uM; format: functional; conditions: Mus musculus
[12] = test system: MC9; assay: Inhibition of IgE-specific antigen-induced PGF2-alpha release in mouse MC9 cells at 0.40 uM
[13] = test system: MC9; assay: Inhibition of arachidonic acid-induced PGF2alpha release in mouse MC9 cells at 0.30 uM
[14] = test system: MC9; assay: Inhibition of IgE-specific antigen-induced PGF2alpha release in mouse MC9 cells at […]
[15] = test system: MC9; assay: Inhibition of IgE-specific antigen-induced LBT4 release in mouse MC9 cells at […]
[16] = test system: MC9; assay: Inhibition of arachidonic acid-induced PGF2-alpha release in mouse MC9 cells at 0.5 uM
[17] = test system: MC9; assay: Inhibition of IgE-specific antigen-induced PGF2alpha release in mouse MC9 cells at 0.5 uM
[18] = test system: MC9; assay: Inhibition of IgE-specific antigen-induced LBT4 release in mouse MC9 cells at 0.5 uM
[19] = test system: MC9; assay: Inhibition of IgE-specific antigen-induced PGF2-alpha release in mouse MC9 cells
[20] = test system: MC9; assay: Inhibition of IgE-specific antigen-induced LBT4 release in mouse MC9 cells at […]; remark: listed apart in the source
[21] = test system: MC9; assay: Inhibition of arachidonic acid-induced PGF2-alpha release in mouse MC9 cells
[22] = test system: Rattus norvegicus; assay: Plasma concentration in carrageenan-induced paw edema Sprague-Dawley rat model at 15 mg/kg, iv; conditions: in vivo
[23] = test system: Blood; assay: Inhibition of A23187-induced TBX2 release in human whole blood; format: functional, tissue-based
Method in brief: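 Human whole blood is stimulated with calcium ionophore A23187 at a higher concentration than in the rat whole blood assay. Thromboxane production is the read-out.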

[24] = test system: MC9; assay: Inhibition of IgE-specific antigen-induced LBT4 release in mouse MC9 cells at 0.333 uM
[25] = test system: MC9; assay: Inhibition of IgE-specific antigen-induced PGF2alpha release in rat MC9 cells at 0.20 uM; conditions: Mus musculus, MC9, read-out: INH
[26] = test system: MC9; assay: cells; conditions: Mus musculus, MC9, read-out: INH
[27] = test system: Rattus norvegicus; assay: Antiinflammatory activity against carrageenan-induced paw edema in Sprague-Dawley rat at 10 mg/kg, iv; conditions: read-out: INH

Structure (SMILES)	inhibition at 1 µM [5] [%]	IC50 [6] [nM]	IC50 [8] [nM]	other results
O=C(O)c1ccc(OCCc2c(CCNS(=O)(=O)CCN3CCSCC3)n(C(c3ccccc3)c3ccccc3)c3ccc(Cl)cc23)cc1	6	180		inhibition at 0.11 µM [1]: 66%; inhibition at 0.11 µM [2]: 76%; inhibition in vivo at 15 mg/kg [3]: 27.9%; concentration [4]: 270 nM
O=C(O)c1ccc(OCCc2c(CCNS(=O)(=O)CSc3ccc(Cl)c(Cl)c3)n(C(c3ccccc3)c3ccccc3)c3ccc(Cl)cc23)cc1	33	140	240	inhibition at 0.037 µM [7]: 48%; inhibition at 0.037 µM [9]: 64%
Cc1ccc(-c2cc(C(F)(F)F)nn2-c2ccc(S(N)(=O)=O)cc2)cc1 [CELECOXIB]				inhibition at 0.0005 µM [10]: 79%; inhibition at 0.0005 µM [11]: 79%; inhibition at 0.4 µM [12]: 50%; inhibition at 0.3 µM [13]: 50%
NC(=O)C1CCCN1CCS(=O)(=O)NCCc1c(CCOc2ccc(C(=O)O)cc2)c2cc(Cl)ccc2n1C(c1ccccc1)c1ccccc1 (single isomer, unassigned)	8	3200	350	inhibition at 0.33 µM at […] [14]: 41%; inhibition at 0.33 µM at […] [15]: 41%
Cc1cc(C)n(CCS(=O)(=O)NCCc2c(CCOc3ccc(C(=O)O)cc3)c3cc(Cl)ccc3n2C(c2ccccc2)c2ccccc2)n1	5	160	450	inhibition at 0.11 µM [1]: 83%; inhibition at 0.11 µM [2]: 89%
O=C(O)c1ccc(OCCc2c(CCNS(=O)(=O)C[S+]([O-])c3ccc(Cl)c(Cl)c3)n(C(c3ccccc3)c3ccccc3)c3ccc(Cl)cc23)cc1 (stereo not given)	1.4	560	180	inhibition at 0.11 µM [1]: 45%; inhibition at 0.11 µM [2]: 55%
CS(=O)(=O)CS(=O)(=O)NCCc1c(CCOc2ccc(C(=O)O)cc2)c2cc(Cl)ccc2n1C(c1ccccc1)c1ccccc1		480	150	inhibition at 0.5 µM [16]: -47%; inhibition at 0.5 µM [17]: 100%; inhibition at 0.5 µM [18]: 100%
CC(c1cc2ccccc2s1)N(O)C(N)=O (stereo not given) [ZILEUTON]				Activity [19]: inactive; inhibition at 0.55 µM at […] [20]: 50%; Activity [21]: inactive
O=C(O)c1ccc(CCCc2c(CCNS(=O)(=O)CCN3CCOCC3)n(C(c3ccccc3)c3ccccc3)c3ccc(Cl)cc23)cc1	9	140	200	inhibition at 0.11 µM [1]: 71%; inhibition at 0.11 µM [2]: 69%; inhibition in vivo at 15 mg/kg [3]: 23.5%; concentration [4]: 163 nM
CC1CCCCN1CCS(=O)(=O)NCCc1c(CCOc2ccc(C(=O)O)cc2)c2cc(Cl)ccc2n1C(c1ccccc1)c1ccccc1 (stereo not given)	14	57	120	inhibition at 0.037 µM [7]: 45%; inhibition at 0.037 µM [9]: 62%
O=C(O)c1ccc(CCCc2c(CCNS(=O)(=O)Cc3ccc(Cl)c(Cl)c3)n(C(c3ccccc3)c3ccccc3)c3ccc(Cl)cc23)cc1 [EFIPLADIB]		70	40	inhibition in vivo at 15 mg/kg [3]: 51%; concentration [22]: 5300 nM
CC1CCC(C)N1CCS(=O)(=O)NCCc1c(CCOc2ccc(C(=O)O)cc2)c2cc(Cl)ccc2n1C(c1ccccc1)c1ccccc1 (stereo not given)	-2	74	130	inhibition at 0.11 µM [1]: 69%; inhibition at 0.11 µM [2]: 80%; inhibition in vivo at 15 mg/kg [3]: 37%; concentration [4]: 232 nM
O=C(O)c1ccc(OCCc2c(CCNS(=O)(=O)CCn3ncnn3)n(C(c3ccccc3)c3ccccc3)c3ccc(Cl)cc23)cc1	4	450	380	inhibition at 0.33 µM at […] [14]: 71%; IC50 [23]: 2000 nM; inhibition at 0.333 µM [24]: 80%
COc1ccc2cc([C@H](C)C(=O)O)ccc2c1 [NAPROXEN]				inhibition at 0.2 µM [25]: 50%; inhibition at […] [26]: 50%; inhibition in vivo at 10 mg/kg [27]: 50%
O=C(O)c1ccc(OCCc2c(CCNS(=O)(=O)CCN3CCCCC3)n(C(c3ccccc3)c3ccccc3)c3ccc(Cl)cc23)cc1		140	360	
O=C(O)c1ccc(OCCc2c(CCNS(=O)(=O)CSc3ccc(F)cc3F)n(C(c3ccccc3)c3ccccc3)c3ccc(Cl)cc23)cc1	47	30	140	inhibition at 0.037 µM [7]: 77%; inhibition at 0.037 µM [9]: 94%
Cc1ccccc1CS(=O)(=O)NCCc1c(CCCc2ccc(C(=O)O)cc2)c2cc(Cl)ccc2n1C(c1ccccc1)c1ccccc1		25	26	
O=C(O)c1ccc(OCCc2c(CCNS(=O)(=O)CSc3ccccc3)n(C(c3ccccc3)c3ccccc3)c3ccc(Cl)cc23)cc1		75	190	
CN(C)CC1CCCCN1CCS(=O)(=O)NCCc1c(CCOc2ccc(C(=O)O)cc2)c2cc(Cl)ccc2n1C(c1ccccc1)c1ccccc1 (stereo not given)	13	150	270	inhibition at 0.11 µM [1]: 56%; inhibition at 0.11 µM [2]: 62%
O=C(O)c1ccc(OCCc2c(CCNS(=O)(=O)CCN3CCN(c4ccccn4)CC3)n(C(c3ccccc3)c3ccccc3)c3ccc(Cl)cc23)cc1		210	290	
O=C(O)c1ccc(OCCc2c(CCNS(=O)(=O)CCN3CCCC3)n(C(c3ccccc3)c3ccccc3)c3ccc(Cl)cc23)cc1		330	350	
